Assay outcomes: PubChem, several laboratories
Sampled rows, rich in hits. Any-hit rate of the full collection: about 2.1%.
EBI2 antag: EBI2 receptor antagonists, beta-arrestin recruitment, primary screen, cell-based, luminescence, 7a,25-OHC stimulation, uHTS; G-protein coupled receptor 183 (Homo sapiens), P32249; 7a,25-OHC stimulated; inhibition, % at 5 µM; 360,000 compounds, 0.81% hits; AID 651636, 2012; in the data active = inhibition above about 38%;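 also: enzyme fragment complementation signal reports receptor beta-arrestin coupling in cells; 0% = agonist plus DMSO wells and 100% = wells without agonist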
CCR6 antagonist: CCR6 receptor antagonists, primary screen, cell-based, CHO-K1, luminescence, beta-arrestin, uHTS. inhibition, % at 20 µM. CHO-K1 CCR6 PathHunter beta-arrestin, CCL20-stimulated. 340,000 compounds, 0.49% hits. AID 493098, 2011;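 active = compounds whose inhibition of the agonist-driven luminescence signal at 20 µM reaches about 50%, limit read from the data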;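 also: cells stimulated with CCL20 at 14 nM final; plate controls were DMSO with CCL20 for no effect and DMSO without agonist for full effect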
Target sequence (P51684 whole entry, looked up): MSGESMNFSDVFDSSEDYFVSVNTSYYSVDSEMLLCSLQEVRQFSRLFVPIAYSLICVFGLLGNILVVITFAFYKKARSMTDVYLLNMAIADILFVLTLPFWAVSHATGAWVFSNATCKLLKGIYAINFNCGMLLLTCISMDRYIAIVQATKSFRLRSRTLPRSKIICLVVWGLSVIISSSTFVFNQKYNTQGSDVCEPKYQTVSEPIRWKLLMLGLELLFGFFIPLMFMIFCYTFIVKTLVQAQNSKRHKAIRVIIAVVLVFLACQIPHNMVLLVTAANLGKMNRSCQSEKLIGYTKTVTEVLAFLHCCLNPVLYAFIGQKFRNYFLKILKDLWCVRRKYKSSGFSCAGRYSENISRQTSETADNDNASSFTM
APJ antag: antagonists of human apelin receptor APJ, primary screen, CHO-K1 cells, beta-arrestin complementation, luminescence; inhibition, % at 20 µM; 330,000 compounds, 0.32% hits; AID 2521, 2010;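 active = inhibition above about 40% at 20 µM, limit read from the data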;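 also: cells challenged with 10 nM apelin-13 agonist together with compound; plate controls were apelin-13 plus DMSO wells for no effect and DMSO wells lacking apelin-13 for full effect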
HTR2A ag: mouse Htr2a agonists via beta-arrestin recruitment, primary screen, cell-based, luminescence | 5-hydroxytryptamine receptor 2A (Mus musculus), P35363 | CHO-K1 mHTR2A beta-arrestin complementation; percent of 30 µM serotonin response | activation, % at 7.6 µM | 360,000 compounds, 0.66% hits;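 active = activation above a run cutoff, the mean activation of all tested compounds plus 3 SD, cut at about 14% in these data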;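 also: 0% = plate median of compound wells and 100% = 30 µM serotonin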
CXCR6 inh: CXCR6 receptor inhibitors, primary screen, cell-based, beta-arrestin, luminescence, CHO-K1 PathHunter, 1536-well | C-X-C chemokine receptor type 6 (Homo sapiens), O00574 | AID 602244, 2012 | 360,000 compounds, 0.36% hits | inhibition, % at 20 µM; in the data active = inhibition above about 34%, passing the limit was not always enough;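 also: antagonist mode with CXCL16 agonist at 10 nM final; 0% = 10 nM CXCL16 with DMSO and 100% = unstimulated wells without agonist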
APJ agonist: agonists of human apelin receptor APJ, primary screen, CHO-K1 cells, PathHunter beta-arrestin, luminescence. 0% DMSO wells, 100% apelin. activation, % at 20 µM. 330,000 compounds, 0.11% hits;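 active = activation more than six SD over the plate average, tested at 20 µM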;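 also: 0% = DMSO alone and 100% = apelin-13 at 10 nM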
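Assay system – PathHunter CHO-K1 APJ (AGTRL-1) beta-arrestin reporter cells · Compound – one dose, 20 µM compound, 1% DMSO · Timing – compound 90 min 25 °C, reagent 1 h · Measured by – luminescence from split beta-galactosidase complementation, Galacton Star/Emerald II substrate · Measure – beta-arrestin recruitment to APJ as agonist activity, luminescent signal · Benchmarks – DMSO vs Apelin-13 10 nM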
EBI2 conf: EBI2 antagonist hit retest, beta-arrestin, confirmation, cell-based, single concentration, luminescence, 7a,25-OHC stimulation | shares compounds with EBI2 antag | 7a,25-OHC antagonism | inhibition, % at 5 µM | 2,400 compounds, 29% hits | AID 651997, 2013;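 active = inhibition of at least 50%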
EBI2 agonist: EBI2 agonist activity of antagonist hits, confirmation, counter-screen for EBI2 antagonist project, cell-based, single concentration, agonist mode, luminescence; shares compounds with EBI2 antag; EBI2-expressing cells, 60 min; 0% vehicle, 100% 7α,25-dihydroxycholesterol control; activation, % at 5 µM; 2,400 tested, under 10 active;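 active = activation of at least 50%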
bGal cs: E. coli beta-galactosidase enzyme inhibition, confirmation, counter-screen for EBI2 antagonist project, biochemical, luminescence, single concentration | shares compounds with EBI2 antag | purified beta-galactosidase, luminescent Galacton Star, 15 min | inhibition, % at 5 µM | 2,400 compounds, 1% hits;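 active = replicate-average signal at least 3 plate SD below neutral wells, shown as high inhibition, flagging enzyme-inhibiting false positives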;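 also: 0% = DMSO wells with enzyme and 100% = wells lacking enzyme; higher means stronger loss of beta-gal luminescence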
* marks the source's active call; other numbers are inactive results; . = no result shown.

SMILES	EBI2 antag	CCR6 antagonist	APJ antag	HTR2A ag	CXCR6 inh	APJ agonist	EBI2 conf	EBI2 agonist	bGal cs
O=C(c1cc(-c2ccc(F)cc2)no1)N1CCN(Cc2ccc3c(c2)OCO3)CC1	76*	0	20	0	-10	-5	49	1	3
S=C(Nc1ccc(Oc2ccccc2)cc1)NC1CCCCCC1	9	19	.	-5	4	.	.	.	.
CCC(=O)N1CCN(c2c(Cl)cccc2[N+](=O)[O-])CC1	-3	18	-18	-4	4	-2	.	.	.
Cc1ccc(/C=C/C(=O)c2ccc(N3CCOCC3)cc2)s1	65*	-3	9	-1	-2	-3	43	-1	-9
CC(C)c1ccc(C(C)NCCS(=O)(=O)c2ccc(Cl)cc2)cc1 (stereo unspecified)	72*	12	5	6	6	-3	49	1	12
Cc1cc(C)cc(C(=O)O/N=C(\N)c2ccc(Br)cc2)c1	22	2	-38	1	-8	6	.	.	.
Cc1cccc(N2CCN(CC(=O)N(C3CCCC3)C3CCS(=O)(=O)C3)CC2)c1C (stereo unspecified)	-1	-13	2	2	0	-2	.	.	.
O=C(Cn1cccc1C(=O)c1ccccc1)NCc1ccccc1Cl	13	3	25	5	1	0	.	.	.
COc1ccc(-c2ncncc2-c2ccc(OC)c(OC)c2)c(O)c1	2	-3	9	-3	1	-1	.	.	.
Cc1ccc(OCCNCc2ccccc2)c(C)c1	7	-4	11	-1	-3	-1	.	.	.
O=C(NCCOc1ccc(Cl)cc1)C1CCCCC1	61*	11	-2	-2	-6	-2	30	0	11
O=C(c1ccc2ccccc2c1)N1CCN(c2ccccn2)CC1	56*	3	0	1	9	-2	42	1	9
CC(C)N(C)c1ncnc2c1ncn2[C@H]1CN(Cc2ccc(-c3ccccc3)cc2)C[C@@H](CO)O1	57*	.	.	6	-9	.	46	0	-13
CCc1ccc(CNC(=O)C2CCN(S(=O)(=O)N3CCC4(CC3)OCCO4)CC2)cc1	47*	5	-8	-1	2	0	22	0	12
Cc1ccc(CCNC(=O)C23CN(Cc4ccccc4)CC2C(c2cccc([N+](=O)[O-])c2)=NO3)cc1 (stereo unspecified)	63*	5	2	0	5	-1	43	2	7
Cc1ccc(NC(=O)C(C)N2C(=O)c3ccccc3C2=O)c(C)c1 (stereo unspecified)	-10	11	-4	-5	1	1	.	.	.
Cc1ccc(CC(=O)N2CCN(c3ccccc3F)CC2)cc1	8	8	0	-5	4	-3	.	.	.
O=C(c1cc(-c2ccccc2)on1)N1CCN(Cc2ccc3c(c2)OCO3)CC1	50*	5	15	-2	-4	1	7	1	4
O=S(=O)(c1ccc(Oc2ccc(Cl)cc2)nc1)N1CCOCC1	52*	-4	-9	6	-7	5	27	0	-6
COc1ccc(NC(=S)NN(C)C(=S)Nc2ccc(OC)cc2)cc1	67*	6	-27	0	2	-2	24	0	0
Cc1ccc(S(=O)(=O)N2CCCCC2)cc1NC(=O)c1cc(F)c(F)c(F)c1F	15	4	9	0	3	-3	.	.	.
CCn1c(SCC(N)=O)nnc1-c1ccco1	-5	-1	-13	7	-1	-4	.	.	.
COc1ccc(S(=O)(=O)N2CCN(C(=O)c3cc(-c4ccccc4OC)n[nH]3)CC2)cc1	63*	6	-4	-1	-13	3	38	1	7
COc1ccc(-n2nc(C(=O)NCC(=O)N(C)Cc3ccccc3)c3ccccc3c2=O)c(OC)c1	-2	12	2	3	5	-7	.	.	.
Cc1ccc(/C=N/Nc2ccc3c(C(F)(F)F)cc(C(F)(F)F)nc3n2)cc1	55*	10	15	0	10	-2	40	2	4
SMILES	EBI2 antag	CCR6 antagonist	APJ antag	HTR2A ag	CXCR6 inh	APJ agonist	EBI2 conf	EBI2 agonist	bGal cs
O=C(c1cc2c(s1)-c1ccccc1OC2)N1CCCC1	2	-12	2	-2	0	-3	.	.	.
COc1ccc([C@H]2CC(=O)C=C(c3ccc(OC(F)(F)F)cc3)C2)cc1	68*	14	15	-5	2	-2	40	-1	-9
COC(=O)/C=C1/SC(=Nc2ccc(C)cc2C)NC1=O	72*	9	20	2	3	-2	72*	0	3
Cc1cccc(Cc2nnc(CCC(=O)NCc3cn4ccccc4n3)o2)c1	-15	-6	-6	-1	-3	-3	.	.	.
CCC(=O)N1CCc2cc(S(=O)(=O)CCC(=O)N3CCN(c4ccccc4)CC3)ccc21	-11	7	8	6	-5	-3	.	.	.
O=C(CSc1nnc(-c2ccncc2)n1-c1ccccc1)NCC1CCCO1 (stereo unspecified)	-19	6	6	-3	1	-4	.	.	.
CSCCC(c1nnnn1-c1c(C)cccc1C)N1CCN(C/C=C/c2ccccc2)CC1 (stereo unspecified)	53*	.	.	-7	11	.	8	-1	-13
Clc1ccc(CN(CC2CCCO2)C(c2cccs2)c2nnnn2C2CCCC2)cc1 (stereo unspecified)	49*	32	15	-1	10	-1	4	-1	-13
CCOCc1c(C(=O)Nc2ccc3nc(N4CCOCC4)sc3c2)oc2ccccc12	-9	-14	-5	7	-19	3	.	.	.
CCCC(=O)Nc1ccc(C(=O)/C=C/c2ccc(SC)cc2)cc1	44*	4	3	-8	-4	0	38	0	6
